Screens as filed in PubChem BioAssay.
The list is not random: actives were taken first. Their share in the collection is about 2.6%.
SENP8 block-1: SENP8 (human) protease inhibition; Q96LD8; recombinant SENP8, Nedd8 substrate fluorescence; inhibition, % at 20 µM; hit rate 0.64% among 360,000; AID 602440; in the data active = inhibition mostly above about 40%, no sharp cut-off; inactive = mostly below about 27%
UCH37 inh: blocks the human deubiquitinase UCH37 | hit rate 0.33% among 330,000 | Q9Y5K5 | AID 588478 | purified proteasome/UCH37, Ub-AMC cleavage fluorescence | inhibition, % (no concentration beside the values);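 active = mean inhibition over replicate wells above about 20%, limit read from the data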;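 also: 0% = compound-free wells with enzyme and 100% = wells lacking proteasome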
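Assay system: Proteasome-bound UCH37. Buffer or medium: pH 7.4 Tris-HCl (50 mM) with ovalbumin, ATP-MgCl2, DTT. Incubation: 30 min preincubation with enzyme, 25 min cleavage at room temperature. Measured by: fluorescence, ex 355 nm, em 460 nm. Read-out basis: percent inhibition. Control set: wells without proteasome as full block, compound-free enzyme plus substrate as uninhibited.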
SENP7 block: inhibitors of human SENP7 protease; Q9BQF6; recombinant SENP7, Z-RLRGG-aminoluciferin luminescence, 40 min; inhibition, % at 5 µM; hit rate 1.5% among 330,000;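 active = inhibition above about 50% at the single test dose, limit read from the data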;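 also: plate controls were DMSO with enzyme for no effect and no enzyme buffer wells for full effect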
SENP1 inh: SENP1 (human) catalytic domain inhibition; inhibition, % at 10 µM; Q9P0U3; recombinant SENP1 catalytic domain, CyPet-SUMO1-YPet FRET cleavage; hit rate 0.21% among 360,000;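 active = inhibition at least 30% at 10 µM, raw YFP signal under a set limit, fluorescence ratio 0.5 to 1.5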;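 also: 0% = enzyme with DMSO and 100% = no enzyme wells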
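Assay system: hSENP1 catalytic domain, recombinant. Amount: SENP1 enzyme, 20 pM final. Schedule: 50 min reaction, RT, dark. Technique: FRET, CFP and YFP emission. Control set: no-enzyme wells low, DMSO-plus-enzyme wells high control.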
SENP8 block-2: inhibitors of human SENP8 protease; Q96LD8; inhibition, % at 10 µM; purified SENP8, Z-RLRGG-aminoluciferin cleavage, luminescence; hit rate 1.2% among 330,000; in the data active = inhibition above about 50%
SENP6 block: inhibitors of human SENP6 protease | Recombinant SENP6 catalytic domain, aminoluciferin luminescence | hit rate 1.8% among 330,000 | Q9GZR1 | inhibition, % at 10 µM;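 active = inhibition above about 50% at the single tested dose, limit read from the data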;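 also: plate controls were DMSO wells with enzyme for no effect and DMSO wells lacking enzyme for full effect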
Target sequence (Q9GZR1 628-1112 limits assumed): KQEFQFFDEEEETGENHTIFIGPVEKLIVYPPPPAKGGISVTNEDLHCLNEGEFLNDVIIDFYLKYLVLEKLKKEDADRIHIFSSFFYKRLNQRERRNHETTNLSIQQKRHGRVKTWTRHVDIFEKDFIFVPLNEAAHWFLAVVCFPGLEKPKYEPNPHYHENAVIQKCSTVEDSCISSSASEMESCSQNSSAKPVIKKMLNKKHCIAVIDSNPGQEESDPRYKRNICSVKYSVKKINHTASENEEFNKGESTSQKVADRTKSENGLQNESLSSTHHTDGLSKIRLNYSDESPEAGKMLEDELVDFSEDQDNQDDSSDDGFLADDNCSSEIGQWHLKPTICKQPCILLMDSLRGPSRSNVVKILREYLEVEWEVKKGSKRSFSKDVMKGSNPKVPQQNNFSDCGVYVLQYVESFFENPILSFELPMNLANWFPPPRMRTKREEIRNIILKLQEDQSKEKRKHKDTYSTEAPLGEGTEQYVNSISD
SENP8 conf: confirmation of human SENP8 protease inhibitors. shares compounds with SENP7 block. Recombinant SENP8, Z-RLRGG-aminoluciferin luminescence, 60 min. inhibition, % at 12.5 µM. hit rate 40% among 6,200;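 active = mean inhibition across replicates above about 50%, limit read from the data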
SENP6 conf: human SENP6 inhibition, confirmed. AID 488915. shares compounds with SENP7 block. recombinant SENP6, Z-RLRGG-aminoluciferin luminescence. hit rate 58% among 6,200. inhibition, % at 12.5 µM
SENP7 conf: human SENP7 inhibition, confirmed. recombinant SENP7, Z-RLRGG-aminoluciferin luminescence, 40 min. shares compounds with SENP7 block. AID 488917. hit rate 69% among 6,200. inhibition, % at 12.5 µM
Casp3 select: inhibits human caspase-3 in SENP selectivity test; shares compounds with SENP7 block; purified caspase-3, Z-DEVD-aminoluciferin luminescence, 60 min; inhibition, % at 12.5 µM; hit rate 60% among 6,200;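 active = mean inhibition above about 50%, limit read from the data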;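 also: plate controls were enzyme with DMSO for no effect and wells without caspase-3 for full effect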
Target sequence (P42574 28-227 limits assumed): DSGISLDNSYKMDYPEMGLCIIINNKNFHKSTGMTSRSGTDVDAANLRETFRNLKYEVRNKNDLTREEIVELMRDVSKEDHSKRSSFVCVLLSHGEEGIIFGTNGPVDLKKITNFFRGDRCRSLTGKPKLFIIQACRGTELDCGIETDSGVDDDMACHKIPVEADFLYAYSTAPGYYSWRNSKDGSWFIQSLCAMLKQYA
SENP luc ctr: interferes with luciferase luminescence in SENP counter-screen; inhibition, % at 12.5 µM; shares compounds with SENP7 block; hit rate 39% among 6,200; Pre-incubated SENP8/Z-RLRGG-aminoluciferin, luciferase luminescence interference; AID 488919;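 active = mean inhibition above about 50% when retested at one dose, limit read from the data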;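 also: plate controls were DMSO wells with completed reaction for no effect and substrate without enzyme for full effect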
Numbers without * were called inactive; . = no result given.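 The calls were made as follows, unless noted: active = mean inhibition above about 50% in the one-dose retest (limit read from the data); inactive = the rest.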

SMILES | SENP8 block-1 | UCH37 inh | SENP7 block | SENP1 inh | SENP8 block-2 | SENP6 block | SENP8 conf | SENP6 conf | SENP7 conf | Casp3 select | SENP luc ctr
Cc1ccc2c(Cl)c(C(=O)N/N=C/c3cccn3C)sc2c1 | -5 | . | 84* | -26 | 29 | 39 | 10 | 8 | -5 | 11 | 1
CC(CCN1CCCCc2nc(C)c(C)cc21)=NO[C@H](C)c1cn([C@H](CO)Cc2ccccc2)nn1 | . | -259 | . | . | . | . | . | . | . | . | .
COc1cccc(/C=C2\CCC(C3CCCC3)C2=O)c1 (stereo not drawn) | 12 | 4 | 21 | 1 | 40 | 50* | 48 | 48 | 66* | 34 | 26
O=C(NCC(=O)N(CC1CCCO1)C(C(=O)NC1CCCC1)c1ccc(F)cc1)c1ccco1 (stereo not drawn) | 21 | 0 | 0 | 0 | -6 | -12 | . | . | . | . | .
COc1ccccc1Oc1ccc(N/C=C/C(=O)c2ccco2)cc1 | -197 | -2 | 57* | -23 | 55* | 85* | 88* | 89* | 100* | 81* | 76*
COc1ccc(NC2=C(NCCO)C(=O)c3ccccc3C2=O)cc1 | 36 | 16 | 10 | -5 | 29 | 46 | . | . | . | . | .
COc1cccc(/C=N/NC(=S)Nc2cccc(C(=O)O)c2)c1O | -203 | . | 98* | -10 | 95* | 97* | 98* | 99* | 102* | 97* | 84*
O=C(Nc1cccc(C(=O)N2CCOCC2)c1)c1ncn[nH]1 | 7 | 2 | 85* | 0 | 2 | -4 | 11 | 8 | 13 | 8 | 6
CCN(CC)S(=O)(=O)c1ccc(N=Nc2c(C)[nH]n(C(N)=S)c2=O)cc1 | 36 | 12 | 18 | 3 | 17 | 54* | 41 | 37 | 72* | 56* | 18
COc1cc(OC)cc(-c2nc3cc(C)ccc3o2)c1 | -39 | -1 | 98* | -1 | 94* | 97* | 95* | 97* | 101* | 94* | 93*
CC(=NNS(=O)(=O)c1ccc(F)cc1)c1ccncc1 | . | 3 | . | . | . | . | . | . | . | . | .
Cc1ccsc1C=Nc1ccc(O)cc1 | 97* | 17 | 38 | 4 | 8 | 68* | 29 | 16 | -14 | 13 | 6
CC(CC(=O)Nc1ccc2c(c1)c(=O)n(C)n2Cc1ccc(Cl)cc1)C(F)(F)F (stereo not drawn) | -479 | . | . | 5 | . | . | . | . | . | . | .
O=C1Nc2ccccc2CCc2ccccc21 | 5 | 4 | 7 | 2 | -5 | -4 | . | . | . | . | .
COc1ccc(C=NN2C(=O)CSC2=S)cc1 | . | 9 | . | . | . | . | . | . | . | . | .
CN=C1S/C(=C\c2ccc(SC)cc2)C(=O)N1C | -147 | 3 | 62* | -4 | 62* | 70* | 69* | 67* | 84* | 65* | 47
Cc1ccc(-n2nnc(-c3cnc4ccccc4c3)n2)cc1 | -5 | 2 | 79* | -11 | 26 | 34 | 13 | 17 | 25 | 46 | 12
O=C(CN1CCN(Cc2ccc(Cl)cc2)CC1)NN=Cc1cccc(F)c1 | . | 1 | . | . | . | . | . | . | . | . | .
COc1cc(C=NNC(=O)c2ccc(-c3ccccc3)cc2)cc(Br)c1O | . | -4 | . | . | . | . | . | . | . | . | .
COc1ccccc1/C=C/C=Nn1c(C2CCCCC2)n[nH]c1=S | . | 3 | . | . | . | . | . | . | . | . | .
CC(=NNS(=O)(=O)c1ccc(Cl)cc1)c1ccc(O)cc1 | . | 0 | . | . | . | . | . | . | . | . | .
Cc1ccc2nc(/C(C#N)=C\c3cc(O)ccc3[N+](=O)[O-])[nH]c2c1 | -6 | 3 | -1 | -25 | 0 | 8 | . | . | . | . | .
CCCCc1nnc(NC(=O)c2oc3ccc(OC)cc3c2C)s1 | -454 | -58 | -12 | -2 | -12 | -1 | . | . | . | . | .
O=C(Nc1cccc(O)c1)c1cc(-c2ccccc2Cl)on1 | 3 | 5 | 95* | -1 | 93* | 97* | 11 | 94* | 101* | 87* | 94*
CC1/C(=N/O)CC(c2ccccc2)NC1c1ccccc1 (stereo not drawn) | 10 | . | 89* | 1 | -8 | -38 | 6 | 7 | 9 | 4 | 3
SMILES | SENP8 block-1 | UCH37 inh | SENP7 block | SENP1 inh | SENP8 block-2 | SENP6 block | SENP8 conf | SENP6 conf | SENP7 conf | Casp3 select | SENP luc ctr
O/C(=C\c1nc2ccccc2[nH]1)c1cccs1 | -99 | . | 20 | -15 | 33 | 61* | 40 | 74* | 66* | 38 | 46
Cc1cccc(-c2noc(-c3ccc4c(c3)OCO4)n2)c1 | -10 | 0 | 101* | 0 | 70* | 82* | 4 | 38 | 47 | 37 | 30
CCOC(=O)c1c(N=Cc2ccc(OC)cc2O)sc2c1CCN(C)C2 | . | 3 | . | . | . | . | . | . | . | . | .
CCn1c(SCC(=O)NN=C/C=C\c2ccccc2[N+](=O)[O-])nnc1-c1ccccc1 | . | 6 | . | . | . | . | . | . | . | . | .
c1ccc(-c2noc(C3CCCCC3)n2)nc1 | 25 | -1 | 55* | 1 | 24 | 59* | 38 | 50* | 83* | 79* | 36
COc1cc(/C=C2\SC(=S)N(NC(C)=O)C2=O)ccc1OC(=O)c1ccco1 | 22 | . | -13 | 20 | 21 | 14 | . | . | . | . | .
CCOc1ccc(Nc2nc3ccccc3n2C)cc1 | 21 | 4 | -2 | 1 | 5 | -8 | . | . | . | . | .
CCCc1n[nH]c2c1C(=NO)CCC2 | . | 0 | . | . | . | . | . | . | . | . | .
COc1ccc2nc(-c3cccc(N)c3)[nH]c2c1 | -489 | -201 | 82* | -3 | 58* | 77* | 70* | 71* | 94* | 88* | 67*
O=C(/C=C/Nc1ccc(F)c(Cl)c1)c1ccco1 | -378 | 2 | 27 | -47 | 45 | 70* | 67* | 66* | 88* | 56* | 14
O=C(Nc1nc2ccccc2s1)c1ccc(OCC2CCCO2)cc1 (stereo not drawn) | -155 | -1 | 77* | 0 | 53* | 71* | 42 | 73* | 93* | 62* | 46
CCN1C(=O)/C(=C/N2CC(C)CC(C)C2)SC1=S (stereo not drawn) | 15 | 5 | 3 | 1 | 2 | -13 | . | . | . | . | .
Cc1cccc(C(=O)NN=Cc2ccc(OC3CSC3)cc2)c1 | . | 1 | . | . | . | . | . | . | . | . | .
CCn1c(/N=C/c2c[nH]c3ccccc23)nc2ccccc21 | 13 | . | 44 | -4 | 53* | 72* | 69* | 71* | 92* | 34 | 79*
O=C(Nc1cccc(O)c1)c1cc(-c2ccc3c(c2)OCO3)on1 | -12 | . | 101* | 1 | 90* | 96* | 15 | 95* | 36 | 77* | 2
